Screening data deposited in PubChem BioAssay by several laboratories.
Sampled rows, rich in hits. Any-hit rate of the full collection: about 1.9%.
Rin1-Abl PPI inh = blocks binding of human Rin1 to Abl; inhibition, % at 7.35 µM; P00519+Q13671; TR-FRET Rin1/Abl binding, biochemical; hit rate 0.4% among 360,000; in the data active = inhibition above about 5%, passing the limit was not always enough
ABHD5-PLIN5 inh = inhibitors of human ABHD5-perilipin-5 interaction | Q00G26+Q8WTS1 | Split G. princeps luciferase complementation, luminescence, 4 h | inhibition, % at 4 µM | hit rate 0.78% among 360,000 | AID 602281;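 active = inhibition above the mean inhibition across every tested compound plus 3 SD, cut at about 22% in these data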;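 also: 0% = DMSO only wells and the 100% control is not disclosed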
Rpn11 inh = Rpn11 (human) deubiquitinase inhibition; human 26S proteasome, Ub4-pepOG fluorescence polarization; 20S core pre-blocked with epoxomicin; inhibition, % at 20 µM; hit rate 0.59% among 360,000; AID 588493;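 active = inhibition at 20 µM, scaled to each plate's controls, above about 33%, limit read from the data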
XiGFP reactiv = activators of X-chromosome reactivation in mouse fibroblasts; XiGFP mouse fibroblasts, % GFP-positive cells imaging, 3 d; cells co-treated with 5-aza-dC sensitizer; scaled so ellipticine positive control = 100%; activation, % at 7.58 µM; hit rate 0.055% among 360,000; AID 743238;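 active = mean normalized replicate activation at least 10% and every replicate at or above 10%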;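 also: 0% = median of on-plate neutral control wells and 100% = ellipticine 6 µM median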
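Assay system: SV40-immortalized XiGFP fibroblast cells, line 68-5-11; buffer or medium: DMEM plus 5-aza-dC sensitizer; compound: one concentration, pinned; timing: compounds 3 days, fix/stain 15 min at room temperature; benchmarks: positive control ellipticine, 6 µM final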
NadD inh = NadD (S. aureus) enzyme inhibition | inhibition, % at 20 µM | AID 602399 | purified NadD enzyme, colorimetric absorbance read-out | hit rate 0.78% among 360,000; in the data active = inhibition above about 26%
Numbers without * were called inactive; ? = inconclusive; . = no result shown.

SMILES	Rin1-Abl PPI inh	ABHD5-PLIN5 inh	Rpn11 inh	XiGFP reactiv	NadD inh
Cc1ccc([N+](=O)[O-])cc1N=Nc1c(-c2ccc([N+](=O)[O-])cc2)[nH]n(C(N)=S)c1=O	-17	-2	-2	.	53*
O=C(C[C@@H]1CC[C@@H]2[C@H](COC[C@@H](O)CN2S(=O)(=O)c2ccc(Cl)cc2)O1)NCCN1CCCCC1	.	.	.	0	.
O=C1/C(=C/c2ccc(N3CCOCC3)o2)SC(=Nc2ccccc2)N1CCc1c[nH]c2ccccc12	0	77*	.	.	40*
O=C(N/N=C/c1ccc(O)cc1O)c1ccc(CN2C(=O)c3cccc4cccc2c34)cc1	-4	6	19	0	44*
C=CCc1ccccc1OCC(O)CN1CCN(c2ccccc2F)CC1 (stereo not drawn)	1	3	1	.	-3
Cc1cccc(Cc2cnc(NC(=O)CN3C(=O)/C(=C/c4ccccc4)SC3=S)s2)c1	-1	-13	8	.	31*
C[C@@H]1CN([C@H](C)CO)C(=O)c2cccc(NS(C)(=O)=O)c2O[C@@H]1CN(C)S(=O)(=O)c1ccc(F)cc1	.	.	.	0	.
CC[n+]1c(/C=C/C=C/N(C(C)=O)c2ccccc2)sc2cc(OC)ccc21	.	.	.	52*	.
CS(=O)(=O)c1ccc(N)c(SSc2cc(S(C)(=O)=O)ccc2N)c1	3	83*	0	0	-1
C[C@H](O)C#Cc1ccc2c(c1)O[C@@H](CN(C)C(=O)Cc1ccccn1)[C@H](C)CN([C@@H](C)CO)S2(=O)=O	.	.	.	0	.
COc1ccc2c3c([nH]c2c1)[C@@H](CO)N(C(=O)Cc1ccccn1)CC31CCN(Cc2ccccn2)CC1	.	.	.	0	.
Cc1ccc2ccccc2[n+]1CCCS(=O)(=O)[O-]	5	3	-1	.	0
CCN(CC)c1ccc(/C=N/NC(=O)Cc2nnc(NC(=O)Nc3ccccc3)s2)cc1	0	-3	-2	0	48*
O=C(CN1C(=O)/C(=C/c2ccccc2)SC1=S)NNC(=O)c1ccccc1O	0	0	13	0	37*
Cc1ccc(NC(=O)CN2C(=O)S/C(=C/c3ccc(-c4cccc(C(=O)O)c4)o3)C2=O)cc1	0	0	.	0	21
CO[C@@H]1CN(C)C(=O)c2ccc(NC(=O)c3cccc(F)c3)cc2OC[C@H](C)N(C)C[C@@H]1C	.	.	.	0	.
COC(=O)c1cccc(-n2sc3ccccc3c2=O)c1	3	91*	0	3	-9
Nc1nn2c(-c3ccccc3)cc(=O)[nH]c2c1N=Nc1ccc(Br)cc1	2	1	-1	0	77*
O=C1c2c(O)ccc(O)c2C(=O)c2c(NCCNCCO)ccc(NCCNCCO)c21	-34	3	43*	0	-1
C[C@@H]1CCCCO[C@H](CN(C)C)[C@H](C)CN([C@H](C)CO)C(=O)c2cc(NC(=O)Nc3cccc4ccccc34)ccc2O1	.	.	.	0	.
O=C(C[C@@H]1C=C[C@H](NC(=O)C2CC2)[C@H](CO)O1)Nc1nccs1	.	.	.	0	.
Cc1cc(/C=C2/C(=N)N3C(c4ccccc4)=CSC3=NC2=O)c(C)n1-c1ccccc1	-1	-4	31	.	26
CNC[C@@H]1Oc2ccc(NC(C)=O)cc2CC(=O)N(C)C[C@H]1C	.	.	.	0	.
C#CCOCCOCCOCCNc1nc(N2CCN(C(=O)CCCCCCCCCCNC(=O)Cn3cc(CCCCCN)nn3)CC2)nc(N2CCN(C(=O)CCCCCCCCCCNC(=O)[C@H]([C@@H](C)CC)n3cc(CCCCCN)nn3)CC2)n1	6	34*	32	.	26
COc1cc(/C=C(\C#N)c2nc3ccccc3[nH]2)ccc1OC(=O)c1ccco1	-1	-1	19	0	18
SMILES	Rin1-Abl PPI inh	ABHD5-PLIN5 inh	Rpn11 inh	XiGFP reactiv	NadD inh
Cc1ccc(CNC(=O)C2c3ccccc3C(=O)N3CCc4ccccc4C23)o1 (stereo not drawn)	-2	22*	7	.	4
COc1ccc(OC)c(/C=C/c2ccc3cccc(O)c3n2)c1	-1	11	7	6	11
COc1cccc(C=C2Cc3ccccc3C2=O)c1	0	23*	-8	0	-11
O=C(c1cccnc1)N1CC2(C1)[C@@H](c1ccccc1)[C@H](CO)N2C(=O)c1cccnc1	.	.	.	0	.
C[C@@H]1CN([C@H](C)CO)C(=O)c2cc(NC(=O)Nc3ccc(C(F)(F)F)cc3)ccc2O[C@H]1CN(C)Cc1ccc(Cl)c(Cl)c1	-2	1	5	-1	33*
Cc1ccc(S(=O)(=O)N2CN(CC3CCCO3)c3nc4ccccc4nc32)c(C)c1 (stereo not drawn)	2	1	3	0	11
Nc1nc(-c2ccc(NC(=O)c3ccco3)cc2)cs1	1	-11	-9	0	-5
O=C(c1cccnc1)N1CC(=O)N2[C@H](CO)[C@@H](c3ccc(/C=C/c4ccccc4)cc3)[C@@H]2C1	.	.	.	0	.
COCCN=C1Sc2nc3c(C)cccc3cc2CN1Cc1ccco1	-4	16	8	.	23
CCCCC(=O)NC(c1ccc(Cl)cc1)c1ccc2cccnc2c1O (stereo not drawn)	3	22*	6	1	4
CCN(CC)c1ccc2cc(-c3nc(-c4ccc(OC)cc4)cs3)c(=O)oc2c1	.	.	.	115*	.
CCCCOC(=O)c1ccc(N=Nc2c(C)c(C#N)c(O)[nH]c2=O)cc1	0	-14	.	.	52*
CNC(=O)C[C@H]1CC[C@H]2[C@@H](COc3ccc(NC(=O)C(C)C)cc3C(=O)N2C)O1	.	.	.	0	.
Cn1c(=O)c(C#N)c(-c2ccc(F)cc2)c2cc(C(=O)c3cc(Cl)cc(Cl)c3O)cnc21	-3	-12	5	?	24*
C#CCOCCOCCOCCNc1nc(N2CCN(C(=O)CCCCCCCCCCNC(=O)Cn3cc(C[C@@H](C)O)nn3)CC2)nc(N2CCN(C(=O)CCCCCCCCCCNC(=O)[C@H](CCCCN)n3cc(C[C@@H](C)CC)nn3)CC2)n1	6	43*	38	.	44*
